# Measured values reported in PMC8923172 (Antimicrobial Agents and Chemotherapy, 2022).
# Marks after values point to notes of the source that are not given here. Residues, ends and D or L forms follow the SMILES beside them.
# Assays:
# [1] = Hematology of cynomolgus monkeys at the end of treatment; type: in vivo; settings: median (IQR)
# Method in brief: (§1)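 GLP 10-day study in male and female cynomolgus monkeys (n = 3-5/sex/group) dosed once daily with 0 (placebo), 5, 10 or 15 mg/kg test compound by i.v. infusion over 60 ± 5 min. Hematology, serum chemistry and coagulation were taken at end of treatment and reported as median (IQR). Dose groups were compared by Kruskal-Wallis with Dunn's multiple comparison test.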
# [2] = Coagulation in cynomolgus monkeys at the end of treatment; type: in vivo; settings: median (IQR)
# Method in brief: as §1
smiles,measurement,setting,value
"CC[C@H](C)[C@@H]1NC(=O)[C@@H]2CSSC[C@H](NC(=O)[C@H](CCCNC(=N)N)NC(=O)[C@@H]3CSSC[C@H](NC1=O)C(=O)N[C@@H]([C@@H](C)O)C(=O)N[C@@H](CCCNC(=N)N)C(=O)NCC(=O)N[C@@H](Cc1ccccc1)C(=O)N3)C(=O)N[C@@H](CC(C)C)C(=O)N[C@H]1CSSC[C@H](NC(=O)[C@H](C(C)C)NC(=O)CNC(=O)[C@H](CCCNC(=N)N)NC(=O)[C@H](CCCNC(=N)N)NC1=O)C(=O)N[C@@H](CCCNC(=N)N)C(=O)N2 [RTD-1, Rhesus theta (θ) defensin-1] (HELM PEPTIDE1{G.F.C.R.C.L.C.R.R.G.V.C.R.C.I.C.T.R}$PEPTIDE1,PEPTIDE1,3:R3-16:R3|PEPTIDE1,PEPTIDE1,5:R3-14:R3|PEPTIDE1,PEPTIDE1,7:R3-12:R3|PEPTIDE1,PEPTIDE1,1:R1-18:R2$$$V2.0)","Basophils, absolute","[1]; female, 5 mg/kg/day",0.05 (0.01) 10^3/mm^3
same,"Eosinophils, absolute","[1]; female, 5 mg/kg/day",0.32 (0.27) 10^3/mm^3
same,Hematocrit,"[1]; female, 5 mg/kg/day",43.80 (3.15) %
same,Hemoglobin,"[1]; female, 5 mg/kg/day",12.90 (0.35) g/dL
same,"LUC, absolute","[1]; female, 5 mg/kg/day",0.11 (0.02) 10^3/mm^3
same,"Lymphocytes, absolute","[1]; female, 5 mg/kg/day",3.40 (1.18) 10^3/mm^3
same,MCH,"[1]; female, 5 mg/kg/day",21.20 (1.10) pg
same,MCHC,"[1]; female, 5 mg/kg/day",29.50 (1.35) g/dL
same,MCV,"[1]; female, 5 mg/kg/day",69.20 (1.70) fL
same,"Monocytes, absolute","[1]; female, 5 mg/kg/day",0.53 (0.21) 10^3/mm^3
same,"Neutrophils, absolute","[1]; female, 5 mg/kg/day",6.43 (2.10) 10^3/mm^3
same,Platelets,"[1]; female, 5 mg/kg/day",576.00 (58.00) 10^3/mm^3
same,RBC,"[1]; female, 5 mg/kg/day",6.05 (0.47) 10^6/mm^3
same,RDW,"[1]; female, 5 mg/kg/day",15.10 (0.50) %
same,"Reticulocytes, absolute","[1]; female, 5 mg/kg/day",53.60 (17.00) 10^9/L
same,WBC,"[1]; female, 5 mg/kg/day",12.70 (2.30) 10^3/mm^3
same,"Basophils, absolute","[1]; female, 10 mg/kg/day",0.06 (0.04) 10^3/mm^3
same,"Eosinophils, absolute","[1]; female, 10 mg/kg/day",0.40 (0.06) 10^3/mm^3
same,Hematocrit,"[1]; female, 10 mg/kg/day",38.50 (4.60) %
same,Hemoglobin,"[1]; female, 10 mg/kg/day",10.70 (1.25) g/dL
same,"LUC, absolute","[1]; female, 10 mg/kg/day",0.10 (0.01) 10^3/mm^3
same,"Lymphocytes, absolute","[1]; female, 10 mg/kg/day",4.46 (1.00) 10^3/mm^3
same,MCH,"[1]; female, 10 mg/kg/day",20.20 (1.00) pg
same,MCHC,"[1]; female, 10 mg/kg/day",28.80 (0.70) g/dL
same,MCV,"[1]; female, 10 mg/kg/day",69.70 (4.30) fL
same,"Monocytes, absolute","[1]; female, 10 mg/kg/day",0.66 (0.13) 10^3/mm^3
same,"Neutrophils, absolute","[1]; female, 10 mg/kg/day",5.08 (5.64) 10^3/mm^3
same,Platelets,"[1]; female, 10 mg/kg/day",497.00 (214.50) 10^3/mm^3
same,RBC,"[1]; female, 10 mg/kg/day",5.30 (0.94) 10^6/mm^3
same,RDW,"[1]; female, 10 mg/kg/day",15.10 (0.70) %
same,"Reticulocytes, absolute","[1]; female, 10 mg/kg/day",70.30 (33.40) 10^9/L
same,WBC,"[1]; female, 10 mg/kg/day",10.70 (6.80) 10^3/mm^3
same,"Basophils, absolute","[1]; female, 15 mg/kg/day",0.12 (0.01) 10^3/mm^3
same,"Eosinophils, absolute","[1]; female, 15 mg/kg/day",0.34 (0.10) 10^3/mm^3
same,Hematocrit,"[1]; female, 15 mg/kg/day",38.50 (6.90) %
same,Hemoglobin,"[1]; female, 15 mg/kg/day",10.90 (1.70) g/dL
same,"LUC, absolute","[1]; female, 15 mg/kg/day",0.16 (0.06) 10^3/mm^3
same,"Lymphocytes, absolute","[1]; female, 15 mg/kg/day",5.09 (2.32) 10^3/mm^3
same,MCH,"[1]; female, 15 mg/kg/day",19.90 (0.30) pg
same,MCHC,"[1]; female, 15 mg/kg/day",28.80 (1.10) g/dL
same,MCV,"[1]; female, 15 mg/kg/day",68.90 (2.00) fL
same,"Monocytes, absolute","[1]; female, 15 mg/kg/day",0.79 (0.15)^c 10^3/mm^3
same,"Neutrophils, absolute","[1]; female, 15 mg/kg/day",11.31 (5.67) 10^3/mm^3
same,Platelets,"[1]; female, 15 mg/kg/day",513.00 (299.00) 10^3/mm^3
same,RBC,"[1]; female, 15 mg/kg/day",6.04 (1.28) 10^6/mm^3
same,RDW,"[1]; female, 15 mg/kg/day",14.70 (1.80) %
same,"Reticulocytes, absolute","[1]; female, 15 mg/kg/day",83.90 (46.10) 10^9/L
same,WBC,"[1]; female, 15 mg/kg/day",16.10 (5.40) 10^3/mm^3
same,"Basophils, absolute","[1]; male, 5 mg/kg/day",0.12 (0.08) 10^3/mm^3
same,"Eosinophils, absolute","[1]; male, 5 mg/kg/day",0.26 (0.12) 10^3/mm^3
same,Hematocrit,"[1]; male, 5 mg/kg/day",43.10 (3.05) %
same,Hemoglobin,"[1]; male, 5 mg/kg/day",12.70 (0.85) g/dL
same,"LUC, absolute","[1]; male, 5 mg/kg/day",0.15 (0.07) 10^3/mm^3
same,"Lymphocytes, absolute","[1]; male, 5 mg/kg/day",6.85 (3.12) 10^3/mm^3
same,MCH,"[1]; male, 5 mg/kg/day",19.80 (0.55) pg
same,MCHC,"[1]; male, 5 mg/kg/day",26.40 (1.55) g/dL
same,MCV,"[1]; male, 5 mg/kg/day",75.10 (2.10) fL
same,"Monocytes, absolute","[1]; male, 5 mg/kg/day",0.74 (0.23) 10^3/mm^3
same,"Neutrophils, absolute","[1]; male, 5 mg/kg/day",4.65 (3.33) 10^3/mm^3
same,Platelets,"[1]; male, 5 mg/kg/day",358.00 (21.50) 10^3/mm^3
same,RBC,"[1]; male, 5 mg/kg/day",6.06 (0.42) 10^6/mm^3
same,RDW,"[1]; male, 5 mg/kg/day",15.40 (1.00) %
same,"Reticulocytes, absolute","[1]; male, 5 mg/kg/day",43.70 (23.20) 10^9/L
same,WBC,"[1]; male, 5 mg/kg/day",14.70 (5.95) 10^3/mm^3
same,"Basophils, absolute","[1]; male, 10 mg/kg/day",0.08 (0.04) 10^3/mm^3
same,"Eosinophils, absolute","[1]; male, 10 mg/kg/day",0.20 (0.06) 10^3/mm^3
same,Hematocrit,"[1]; male, 10 mg/kg/day",42.60 (5.20) %
same,Hemoglobin,"[1]; male, 10 mg/kg/day",11.90 (1.30) g/dL
same,"LUC, absolute","[1]; male, 10 mg/kg/day",0.15 (0.01) 10^3/mm^3
same,"Lymphocytes, absolute","[1]; male, 10 mg/kg/day",5.85 (2.85) 10^3/mm^3
same,MCH,"[1]; male, 10 mg/kg/day",20.30 (1.00) pg
same,MCHC,"[1]; male, 10 mg/kg/day",27.90 (0.35) g/dL
same,MCV,"[1]; male, 10 mg/kg/day",72.00 (4.00) fL
same,"Monocytes, absolute","[1]; male, 10 mg/kg/day",0.63 (0.18) 10^3/mm^3
same,"Neutrophils, absolute","[1]; male, 10 mg/kg/day",4.31 (1.38) 10^3/mm^3
same,Platelets,"[1]; male, 10 mg/kg/day",450.00 (114.00) 10^3/mm^3
same,RBC,"[1]; male, 10 mg/kg/day",6.35 (0.58) 10^6/mm^3
same,RDW,"[1]; male, 10 mg/kg/day",17.20 (1.35) %
same,"Reticulocytes, absolute","[1]; male, 10 mg/kg/day",60.00 (71.70) 10^9/L
same,WBC,"[1]; male, 10 mg/kg/day",11.00 (1.75) 10^3/mm^3
same,"Basophils, absolute","[1]; male, 15 mg/kg/day",0.11 (0.10) 10^3/mm^3
same,"Eosinophils, absolute","[1]; male, 15 mg/kg/day",0.39 (0.70) 10^3/mm^3
same,Hematocrit,"[1]; male, 15 mg/kg/day",38.40 (2.30) %
same,Hemoglobin,"[1]; male, 15 mg/kg/day",11.10 (0.90) g/dL
same,"LUC, absolute","[1]; male, 15 mg/kg/day",0.17 (0.11)^c 10^3/mm^3
same,"Lymphocytes, absolute","[1]; male, 15 mg/kg/day",4.78 (2.17) 10^3/mm^3
same,MCH,"[1]; male, 15 mg/kg/day",20.20 (0.90) pg
same,MCHC,"[1]; male, 15 mg/kg/day",28.90 (1.20) g/dL
same,MCV,"[1]; male, 15 mg/kg/day",71.20 (3.40) fL
same,"Monocytes, absolute","[1]; male, 15 mg/kg/day",1.10 (0.74) 10^3/mm^3
same,"Neutrophils, absolute","[1]; male, 15 mg/kg/day",7.62 (9.59) 10^3/mm^3
same,Platelets,"[1]; male, 15 mg/kg/day",634.00 (42.00)^d 10^3/mm^3
same,RBC,"[1]; male, 15 mg/kg/day",5.56 (0.40) 10^6/mm^3
same,RDW,"[1]; male, 15 mg/kg/day",14.80 (0.80) %
same,"Reticulocytes, absolute","[1]; male, 15 mg/kg/day",69.10 (47.50) 10^9/L
same,WBC,"[1]; male, 15 mg/kg/day",14.90 (12.80) 10^3/mm^3
same,APTT,"[2]; female, 5 mg/kg",22.40 (2.05) s
same,Fibrinogen,"[2]; female, 5 mg/kg",238.00 (40.50) mg/dL
same,PT,"[2]; female, 5 mg/kg",12.20 (0.25) s
same,APTT,"[2]; female, 10 mg/kg",20.80 (0.55) s
same,Fibrinogen,"[2]; female, 10 mg/kg",294.00 (7.50) mg/dL
same,PT,"[2]; female, 10 mg/kg",11.80 (0.25) s
same,APTT,"[2]; female, 15 mg/kg",22.60 (0.90) s
same,Fibrinogen,"[2]; female, 15 mg/kg",300.00 (57.00)^d mg/dL
same,PT,"[2]; female, 15 mg/kg",12.30 (0.50) s
same,APTT,"[2]; male, 5 mg/kg",21.60 (0.80) s
same,Fibrinogen,"[2]; male, 5 mg/kg",306.00 (49.50) mg/dL
same,PT,"[2]; male, 5 mg/kg",12.00 (0.55) s
same,APTT,"[2]; male, 10 mg/kg",21.10 (0.45) s
same,Fibrinogen,"[2]; male, 10 mg/kg",285.00 (22.50) mg/dL
same,PT,"[2]; male, 10 mg/kg",12.00 (0.25) s
same,APTT,"[2]; male, 15 mg/kg",22.10 (1.65) s
same,Fibrinogen,"[2]; male, 15 mg/kg",336.00 (114.00) mg/dL
same,PT,"[2]; male, 15 mg/kg",12.25 (0.83) s
